A selection: hits, their analogues and other compounds. The true share with any hit is near 5.8%.
Tcruzi prolif: T. cruzi proliferation inhibition; T. cruzi beta-gal in NIH3T3, GalScreen luminescence, 90 h; inhibition, % at 8.34 µM; 77,000 tested, 5.9% active;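 active = mean inhibition above about 93%, with at least 55% of replicates each passing it, limit read from the data, passing the limit was not always enough; inconclusive = only one of those two conditions holds; inactive = neither condition holds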
IDH1 R132H inh: blocks human IDH1 R132H reductase activity; 70,000 tested, 0.18% active; AID 624101; O75874; diaphorase/resazurin fluorescence, 60 min; inhibition, % at 10 µM; in the data active = inhibition above about 34%; inconclusive = no clear call, values can overlap the other calls; inactive = below about 11%;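 note: 0% = DMSO and 100% = no enzyme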
Target sequence (O75874 whole entry R132H): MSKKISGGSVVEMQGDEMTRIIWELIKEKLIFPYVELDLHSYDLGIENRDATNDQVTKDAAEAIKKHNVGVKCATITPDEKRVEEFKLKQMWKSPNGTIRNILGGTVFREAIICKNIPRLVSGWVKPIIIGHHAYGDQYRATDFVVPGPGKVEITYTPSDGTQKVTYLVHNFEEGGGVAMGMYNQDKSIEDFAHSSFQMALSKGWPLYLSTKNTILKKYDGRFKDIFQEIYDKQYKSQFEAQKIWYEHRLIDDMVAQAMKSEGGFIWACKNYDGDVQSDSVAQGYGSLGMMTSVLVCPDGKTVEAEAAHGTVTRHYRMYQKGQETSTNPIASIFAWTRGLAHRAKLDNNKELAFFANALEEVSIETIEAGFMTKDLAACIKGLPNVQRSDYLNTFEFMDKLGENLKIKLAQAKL
KDM4C inh: inhibitors of human demethylase GASC-1 KDM4C; GST-KDM4C 2-372, H3K9me3 peptide, LANCE TR-FRET; 96,000 tested, 0.15% active; inhibition, % at 12.5 µM; Q9H3R0;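 active = mean replicate inhibition above about 25%, with at least 55% of replicates also reaching it, limit read from the data, passing the limit was not always enough; inconclusive = only one of those two conditions met; inactive = neither condition met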
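Assay system: GST-GASC-1 enzyme fragment 2-372 | Amount: 10 nM enzyme | Medium: HEPES buffer, pH 7.5, plus ascorbate | Reagent: H3K9me3 peptide substrate, Fe(II), 2-oxoglutarate | Doses: Single-point compound screen | Incubation: 30 min demethylation and 1 h detection at room temperature | Measured by: LANCE TR-FRET, excitation 340 nm, emissions 618 and 671 nm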
Pf Dd2 inh: blocks growth of Plasmodium falciparum Dd2 parasites | P. falciparum Dd2 growth, SYBR Green, 72 h; hits give low values | activity change, % at 10 µM | 94,000 tested, 2.3% active | AID 1159554; in the data active = activity change below about -80%; inconclusive = no clear call, values can overlap the other calls
Active calls of the source: *; u = inconclusive; x = no result shown; ! = not confirmed by another sample.

SMILES	Tcruzi prolif	IDH1 R132H inh	KDM4C inh	Pf Dd2 inh
COc1cc(NC(=O)CCn2cnc3ccccc3c2=O)c(OC)cc1Cl	x	0	x	x
CCOc1ccc(NC(=O)Cn2cc(C(=O)OC)c3ccccc32)cc1	x	0	x	x
C[C@@H]1CN([C@@H](C)CO)C(=O)Cc2cc(NC(=O)Nc3ccc4c(c3)OCO4)ccc2O[C@@H]1CN(C)CC1CC1	-40	2	0	-88*
C[C@@H]1CCCCO[C@H](CN(C)Cc2ccc(C(F)(F)F)cc2)[C@H](C)CN([C@H](C)CO)C(=O)c2cc(NC(=O)CCCN(C)C)ccc2O1	80	x	4	-87*
C[C@H]1CCCCO[C@H](CN(C)C(=O)NC2CCCCC2)[C@@H](C)CN([C@@H](C)CO)C(=O)c2cc(NC(=O)Nc3ccccc3)ccc2O1	92	x	7	-48
Cc1ccccc1-c1noc(CCC(=O)Nc2ccc(Cl)cc2)n1	x	0	x	x
CCCc1cc(=S)sc(N)n1	x	4	x	x
COc1ccc2c3c(n(C)c2c1)[C@H](CO)N(CC1CC1)CC31CN(C(=O)Nc2ccccc2)C1	x	x	0	-29
C[C@H]1CN([C@@H](C)CO)C(=O)c2c(c3ccccc3n2C)-c2ccccc2CO[C@H]1CN(C)S(=O)(=O)c1ccc(C(F)(F)F)cc1	x	x	-1	-91*
COc1ccccc1C#Cc1ccc([C@H]2[C@@H](C#N)N(C(=O)C3CCCCC3)[C@H]2CO)cc1	84	x	x	-92*
O=C(C[C@@H]1C=C[C@@H](NC(=O)C2CCC2)[C@H](CO)O1)NC1CCC1	x	-1	-2	-87*
COCC#Cc1ccc2c(c1)O[C@H](CN(C)S(=O)(=O)c1ccc(F)cc1)[C@@H](C)CN([C@H](C)CO)S2(=O)=O	75	-6	1	-30
C[C@@H]1CN([C@@H](C)CO)C(=O)c2cccc(NS(=O)(=O)c3ccc(F)cc3)c2O[C@@H]1CN(C)Cc1ccc(C(=O)Nc2ccccc2N)cc1	79	x	1	-90*
CC(C)CC#Cc1ccc2c(c1)O[C@@H](CN(C)C(=O)Cc1cccnc1)[C@H](C)CN([C@H](C)CO)S2(=O)=O	x	38*	-1	-35
CCCNC(=O)N1[C@H](CO)[C@H](c2ccc(C3=CCCCC3)cc2)[C@@H]1C#N	56	0	2	0
O=C(CSc1nc2c(c(C(F)(F)F)n1)CCCC2)Nc1cccc(Cl)c1Cl	x	0	x	x
COc1ccc(NC(=O)Nc2ccc3c(c2)C(=O)N([C@H](C)CO)C[C@@H](C)[C@@H](CN(C)C(=O)Nc2ccc4c(c2)OCO4)OCCCC[C@@H](C)O3)cc1	69	x	0	-90*
C[C@H](CO)N1C[C@H](C)[C@H](CN(C)C(=O)c2ccccc2F)Oc2ncc(C#Cc3ccccc3)cc2C1=O	-19	x	1	-60
COc1ccc(C#Cc2cnc3c(c2)C(=O)N([C@H](C)CO)C[C@H](C)[C@H](CN(C)S(=O)(=O)c2cccs2)O3)cc1OC	77	0	-3	-84*!
C[C@@H]1CN([C@H](C)CO)C(=O)c2cccc(NC(=O)CCCCCC(=O)Nc3ccccc3N)c2O[C@@H]1CN(C)C(=O)Nc1ccc(C(F)(F)F)cc1	x	x	1	-88*
C[C@@H]1CCCCO[C@@H](CN(C)Cc2ccc(C(=O)Nc3ccccc3N)cc2)[C@@H](C)CN([C@H](C)CO)C(=O)c2cc(NC(=O)Nc3ccc(F)cc3)ccc2O1	x	x	0	-87*
Cc1nc(N2[C@H](CO)[C@H](c3ccccc3)[C@H]2CNCC2CCCC2)sc1C	x	x	-3	-90*
C[C@H]1CCCCO[C@H](CN(C)Cc2ccc(C(F)(F)F)cc2)[C@@H](C)CN([C@@H](C)CO)C(=O)c2cc(NC(=O)Nc3ccccc3)ccc2O1	68	-1	-1	-6
C[C@@H]1CCCCO[C@@H](CN(C)C(=O)Nc2ccccc2)[C@H](C)CN([C@@H](C)CO)C(=O)c2cc(NC(=O)Cc3ccccc3)ccc2O1	-28	1	-1	-26
COc1cccc(NC(=O)C(C)N(c2ccc(Cl)cc2)S(C)(=O)=O)c1 (centres undefined)	x	0	x	x
SMILES	Tcruzi prolif	IDH1 R132H inh	KDM4C inh	Pf Dd2 inh
C=C1C2CCC3[C@]4(C)CCC[C@@](C)(C(=O)O)C4CC[C@]3(C2)[C@H]1OC(C)=O (some centres undefined)	x	0	x	x
COc1ccc(CN(C)C[C@@H]2OCCCC[C@H](C)Oc3ccc(NS(=O)(=O)c4ccc(Cl)cc4)cc3C(=O)N([C@@H](C)CO)C[C@@H]2C)cc1	x	0	x	x
OC[C@@H]1Nc2ccc(-c3cccc(F)c3)cc2[C@@H]2[C@H]1CCN2Cc1ccncc1	x	x	5	-92*
C[C@H]1CN([C@@H](C)CO)S(=O)(=O)c2ccc(Br)cc2O[C@H]1CN(C)S(=O)(=O)c1ccccc1F	74	x	1	-45
C[C@@H]1CCCCO[C@H](CN(C)C(=O)Nc2ccc(F)cc2)[C@@H](C)CN([C@@H](C)CO)C(=O)c2cc(NS(=O)(=O)c3ccc(Cl)cc3)ccc2O1	x	x	0	-87*
CCS(=O)(=O)N1CCC2(CC1)CN(S(=O)(=O)c1ccccc1)[C@@H](CO)c1c2c2ccc(OC)cc2n1C	x	x	0	-84*
COc1ccc(S(=O)(=O)N(C)C[C@H]2Oc3ccc(NC(=O)Cn4cnnn4)cc3C(=O)N([C@H](C)CO)C[C@@H]2C)cc1	-80	-5	-1	1
O=C(Nc1ccccc1)N1CCCCN2[C@H](C1)[C@H](c1ccc(C#CC3CC3)cc1)[C@@H]2CO	54	x	0	-58
C[C@H]1CCCCO[C@@H](CN(C)C(=O)Cc2ccccc2)[C@@H](C)CN([C@@H](C)CO)C(=O)c2cc(NS(=O)(=O)c3ccccc3)ccc2O1	x	1	1	-58
C[C@H](CO)N1C[C@H](C)[C@H](CN(C)Cc2ccc(C(=O)O)cc2)OCCCC[C@H](C)Oc2ccc(NC(=O)Nc3cccc4ccccc34)cc2C1=O	29	x	1	9
C[C@H]1CN([C@@H](C)CO)S(=O)(=O)c2ccc(C#Cc3ccccc3F)cc2O[C@H]1CN(C)C(=O)Cc1ccncc1	x	x	0	-76
COc1ccc(S(=O)(=O)Nc2ccc3c(c2)C(=O)N([C@@H](C)CO)C[C@@H](C)[C@@H](CN(C)C(=O)Nc2cccc4ccccc24)OCCCC[C@H](C)O3)cc1	55	3	-4	-88*
C[C@@H]1CCCCO[C@@H](CN(C)C(=O)Nc2cccc3ccccc23)[C@H](C)CN([C@H](C)CO)C(=O)c2cc(NC(=O)c3ccncc3)ccc2O1	60	x	-3	-85*
C[C@@H]1CCCCO[C@@H](CN(C)C(=O)Nc2ccccc2)[C@H](C)CN([C@H](C)CO)C(=O)c2cc(NC(=O)Cc3ccccc3)ccc2O1	67	2	0	-38
COc1ccc(-c2ccc([C@@H]3[C@H]4CN(C(=O)NC(C)C)CCCCN4[C@H]3CO)cc2)cc1	69	x	0	11
N#C[C@@H]1[C@H](c2ccc(C3=CCCCC3)cc2)[C@H](CO)N1C(=O)NC1CCCC1	x	x	-1	-83*
Cc1ccc(C(=O)O)cc1S(=O)(=O)N(C)CCO	x	0	x	x
N#C[C@@H]1[C@@H](c2ccccc2-c2ccccc2F)[C@H](CO)N1C(=O)C1CC1	x	x	1	-88*
Cc1ccc(S(=O)(=O)Nc2ccc3c(c2)C(=O)N([C@H](C)CO)C[C@H](C)[C@@H](CN(C)CC2CCCCC2)OCCCC[C@H](C)O3)cc1	48	x	1	-38

Assay outcomes deposited in PubChem by Broad Institute.
